Assay results published in ChEMBL document CHEMBL4219120, “Synthesis and SAR study of new hydroxy and chloro-substituted 2,4-diphenyl 5H-chromeno[4,3-b]pyridines as selective topoisomerase IIα-targeting anticancer agents” (Bioorg Med Chem, 2018).
Structures can show the parent of a compound that is named as a salt. Calls of active or inactive are those of the source. The rule behind the calls is not given here.

Assays:
HCT-15 = assay: Antiproliferative activity against human HCT15 cells after 72 hrs by CCK-8 assay; format: functional, cell-based; details: HCT-15, 72 h
Summary of the method: (§1)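 Cells seeded at 2-4 x 10^4 per well and grown overnight in medium with 10% FBS (37 °C, 5% CO2). After 4 h FBS starvation, medium was replaced with medium containing graded compound concentrations for 72 h. CCK-8 was added for 4 h more, then absorbance read at 450 nm. IC50 came from a four-parameter logistic fit. Mean ± S.D. of three experiments, each in triplicate.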

HeLa = assay: Antiproliferative activity against human HeLa cells after 72 hrs by CCK-8 assay; format: functional, cell-based; summary of the method: as §1
T47D = assay: Antiproliferative activity against human T47D cells after 72 hrs by CCK-8 assay; format: functional, cell-based; summary of the method: as §1
[1] = target: DNA topoisomerase 2-alpha (Homo sapiens) (UniProt P11388); assay: Inhibition of recombinant human topoisomerase 2alpha assessed as decrease in relaxation of supercoiled pBR322 DNA at 100 uM after 30 mins by agarose gel electrophoresis relative to etoposide
[2] = target: T1, DNA topoisomerase 1 (Homo sapiens) (UniProt P11387); assay: Inhibition of recombinant human topoisomerase 1 assessed as decrease in relaxation of supercoiled pBR322 DNA at 100 uM after 30 mins by agarose gel electrophoresis relative to camptothecin
T1 sequence (whole entry): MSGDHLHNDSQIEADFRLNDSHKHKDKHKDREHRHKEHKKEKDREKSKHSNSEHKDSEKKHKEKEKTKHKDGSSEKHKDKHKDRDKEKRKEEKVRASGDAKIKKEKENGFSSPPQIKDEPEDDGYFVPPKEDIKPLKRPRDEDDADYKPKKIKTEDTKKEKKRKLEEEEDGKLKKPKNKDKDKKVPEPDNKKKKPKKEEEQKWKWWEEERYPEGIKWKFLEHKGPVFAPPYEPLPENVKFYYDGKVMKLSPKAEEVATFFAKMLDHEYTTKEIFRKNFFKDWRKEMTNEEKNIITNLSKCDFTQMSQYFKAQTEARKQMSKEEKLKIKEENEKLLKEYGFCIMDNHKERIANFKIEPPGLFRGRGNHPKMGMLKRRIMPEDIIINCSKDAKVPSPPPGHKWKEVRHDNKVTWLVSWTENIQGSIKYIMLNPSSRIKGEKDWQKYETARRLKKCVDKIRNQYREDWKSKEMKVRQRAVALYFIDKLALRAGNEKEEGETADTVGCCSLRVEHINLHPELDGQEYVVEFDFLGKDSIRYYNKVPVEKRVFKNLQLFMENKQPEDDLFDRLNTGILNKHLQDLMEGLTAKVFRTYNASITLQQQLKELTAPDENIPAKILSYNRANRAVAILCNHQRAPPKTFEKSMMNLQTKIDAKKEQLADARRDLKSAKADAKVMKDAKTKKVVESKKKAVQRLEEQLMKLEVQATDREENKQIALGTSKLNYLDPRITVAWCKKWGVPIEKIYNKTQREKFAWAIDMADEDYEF

[3] = target: T1, DNA topoisomerase 1 (Homo sapiens); assay: Inhibition of recombinant human topoisomerase 1 assessed as decrease in relaxation of supercoiled pBR322 DNA at 20 uM after 30 mins by agarose gel electrophoresis relative to camptothecin
[4] = target: DNA topoisomerase 2-alpha (Homo sapiens) (UniProt P11388); assay: Inhibition of recombinant human topoisomerase 2alpha assessed as decrease in relaxation of supercoiled pBR322 DNA at 20 uM after 30 mins by agarose gel electrophoresis relative to etoposide
[5] = target: DNA topoisomerase 2-alpha (Homo sapiens) (UniProt P11388); assay: Inhibition of recombinant human topoisomerase 2alpha assessed as decrease in relaxation of supercoiled pBR322 DNA at 100 uM after 30 mins by agarose gel electrophoresis relative to control
Summary of the method: (§2)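 Recombinant human topo IIα (1 unit) with 100 ng supercoiled pBR322 in 10 mM Tris-HCl pH 7.9, 50 mM NaCl, 50 mM KCl, 5 mM MgCl2, 1 mM EDTA, 1 mM ATP, 15 µg/mL BSA, 30 min at 37 °C. Quenched with 7 mM EDTA. 0.8% agarose/TAE gel, 50 V, 1 h; EtBr stain; UV densitometry. Compounds came from 20 mM DMSO stocks. 20 µM was tested only when inhibition at 100 µM exceeded 30%. Etoposide was the positive control.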

[6] = target: DNA topoisomerase 2-alpha (Homo sapiens) (UniProt P11388); assay: Inhibition of recombinant human topoisomerase 2alpha assessed as decrease in relaxation of supercoiled pBR322 DNA at 20 uM after 30 mins by agarose gel electrophoresis relative to control; summary of the method: as §2
[7] = target: T1, DNA topoisomerase 1 (Homo sapiens); assay: Inhibition of recombinant human topoisomerase 1 assessed as decrease in relaxation of supercoiled pBR322 DNA at 100 uM after 30 mins by agarose gel electrophoresis relative to control
Summary of the method: (§3)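 Supercoiled pBR322 (100 ng) with 1 unit recombinant human topo I in 10 mM Tris-HCl pH 7.9, 150 mM NaCl, 0.1% BSA, 0.1 mM spermidine, 5% glycerol, 30 min at 37 °C. Stopped with SDS/dye stop solution. Run on 0.8% agarose in TAE, 50 V, 1 h; EtBr-stained; bands quantitated under UV. Compounds came from 20 mM DMSO stocks. 20 µM was tested only when inhibition at 100 µM exceeded 30%. Camptothecin was the positive control.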

[8] = target: T1, DNA topoisomerase 1 (Homo sapiens); assay: Inhibition of recombinant human topoisomerase 1 assessed as decrease in relaxation of supercoiled pBR322 DNA at 20 uM after 30 mins by agarose gel electrophoresis relative to control; summary of the method: as §3

Chain of DNA topoisomerase 2-alpha (Homo sapiens) (P11388 whole entry): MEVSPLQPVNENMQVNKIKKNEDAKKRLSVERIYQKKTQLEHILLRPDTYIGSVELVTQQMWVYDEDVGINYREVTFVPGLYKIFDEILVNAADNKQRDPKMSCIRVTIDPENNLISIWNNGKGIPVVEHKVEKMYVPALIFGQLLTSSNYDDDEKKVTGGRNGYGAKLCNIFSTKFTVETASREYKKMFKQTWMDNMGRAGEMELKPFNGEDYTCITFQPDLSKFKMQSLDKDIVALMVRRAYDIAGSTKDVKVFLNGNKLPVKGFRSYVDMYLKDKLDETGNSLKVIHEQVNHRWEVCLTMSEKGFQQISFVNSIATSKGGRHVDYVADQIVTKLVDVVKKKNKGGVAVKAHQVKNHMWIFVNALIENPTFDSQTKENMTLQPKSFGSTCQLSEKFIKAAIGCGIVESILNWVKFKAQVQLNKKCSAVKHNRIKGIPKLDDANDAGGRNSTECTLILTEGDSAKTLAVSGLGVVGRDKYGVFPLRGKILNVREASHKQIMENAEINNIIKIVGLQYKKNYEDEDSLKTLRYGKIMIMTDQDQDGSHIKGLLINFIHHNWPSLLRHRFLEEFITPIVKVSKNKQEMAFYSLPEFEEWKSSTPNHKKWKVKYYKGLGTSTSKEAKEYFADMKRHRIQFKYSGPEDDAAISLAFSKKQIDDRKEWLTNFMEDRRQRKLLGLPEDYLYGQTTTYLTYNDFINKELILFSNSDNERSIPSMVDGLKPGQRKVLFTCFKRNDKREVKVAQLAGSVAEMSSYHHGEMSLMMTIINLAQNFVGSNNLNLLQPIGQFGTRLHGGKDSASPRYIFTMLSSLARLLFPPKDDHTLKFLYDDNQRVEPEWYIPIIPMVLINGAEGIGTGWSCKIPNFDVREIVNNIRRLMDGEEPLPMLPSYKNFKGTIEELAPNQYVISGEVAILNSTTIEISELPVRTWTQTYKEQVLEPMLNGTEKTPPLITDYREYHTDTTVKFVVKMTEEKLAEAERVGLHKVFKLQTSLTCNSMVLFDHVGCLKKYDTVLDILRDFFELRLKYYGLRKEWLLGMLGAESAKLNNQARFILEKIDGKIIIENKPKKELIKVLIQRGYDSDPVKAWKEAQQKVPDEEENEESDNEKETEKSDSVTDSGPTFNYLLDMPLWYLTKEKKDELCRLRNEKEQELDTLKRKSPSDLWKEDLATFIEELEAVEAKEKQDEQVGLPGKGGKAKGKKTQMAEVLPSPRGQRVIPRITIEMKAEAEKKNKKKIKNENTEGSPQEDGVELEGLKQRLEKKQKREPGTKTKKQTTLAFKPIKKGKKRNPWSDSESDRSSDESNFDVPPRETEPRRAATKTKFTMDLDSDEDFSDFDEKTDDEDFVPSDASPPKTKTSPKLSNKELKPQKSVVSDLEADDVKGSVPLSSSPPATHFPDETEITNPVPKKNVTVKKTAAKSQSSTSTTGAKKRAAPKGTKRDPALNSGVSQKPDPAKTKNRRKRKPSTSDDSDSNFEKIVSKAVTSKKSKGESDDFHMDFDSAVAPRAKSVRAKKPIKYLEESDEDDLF

Row | IC50 (HCT-15) | IC50 (HeLa) | IC50 (T47D) | fold change (FC) [1] | fold change (FC) [2] | fold change (FC) [3] | fold change (FC) [4] | inhibition [5] | inhibition [6] | inhibition [7] | inhibition [8] | SMILES
1 | – | – | – | 1.01 | 1.32 | 2.09 | 0.27 | – | – | – | – | Oc1cccc(-c2cc(-c3ccc(Cl)cc3)nc3c2oc2ccccc23)c1
2 | 1830 nM | 860 nM | 1720 nM | 1.32 | inactive | – | 1.18 | 87.8% | 41.9% | inactive | – | Oc1ccc(-c2cc(-c3ccc(Cl)cc3)nc3c2COc2ccccc2-3)cc1
3 | > 50000 nM | > 50000 nM | > 50000 nM | – | – | – | – | 34.7% | inactive | 20.1% | – | Oc1ccccc1-c1cc(-c2ccc(Cl)cc2)c2c(n1)-c1ccccc1OC2
4 | – | – | – | 1.01 | 1.56 | 1.29 | 0.77 | – | – | – | – | Oc1ccc(-c2cc(-c3cccc(Cl)c3)nc3c2oc2ccccc23)cc1
5 | 1520 nM | 740 nM | 860 nM | – | – | – | – | 91.7% | 57% | inactive | – | Oc1cccc(-c2cc(-c3ccccc3Cl)c3c(n2)-c2ccccc2OC3)c1
6 | > 50000 nM | > 50000 nM | > 50000 nM | 1.19 | 0.06 | – | 1.33 | 79.1% | 47.3% | 4.7% | – | Oc1ccccc1-c1cc(-c2ccccc2Cl)nc2c1COc1ccccc1-2
7 | 1230 nM | 820 nM | 860 nM | – | – | – | – | 63.6% | inactive | 12% | – | Oc1cccc(-c2cc(-c3cccc(Cl)c3)c3c(n2)-c2ccccc2OC3)c1
8 | 730 nM | 1700 nM | – | – | – | – | – | – | – | – | – | COc1cccc2c1C(=O)c1c(O)c3c(c(O)c1C2=O)C[C@@](O)(C(=O)CO)C[C@@H]3O[C@H]1C[C@H](N)[C@H](O)[C@H](C)O1 [DOXORUBICIN HYDROCHLORIDE]
9 | – | – | – | 0.98 | 0.18 | – | 0.62 | – | – | – | – | Oc1ccccc1-c1cc(-c2ccccc2Cl)nc2c1oc1ccccc12
10 | 2230 nM | 680 nM | 1230 nM | 1.13 | 0.06 | – | 1.46 | 75.1% | 51.9% | 4.4% | – | Oc1ccccc1-c1cc(-c2cccc(Cl)c2)nc2c1COc1ccccc1-2
11 | 2130 nM | 680 nM | 720 nM | 1.26 | 0.36 | inactive | 1.79 | 84% | 63.7% | 30% | inactive | Oc1cccc(-c2cc(-c3cccc(Cl)c3)nc3c2COc2ccccc2-3)c1
12 | – | – | – | 0.98 | 1.12 | 2.02 | 0.65 | – | – | – | – | Oc1cccc(-c2cc(-c3cccc(Cl)c3)nc3c2oc2ccccc23)c1
13 | 1850 nM | 2080 nM | 1380 nM | – | – | – | – | 100% | 19.9% | 38.5% | 1.7% | Oc1ccc(-c2cc(-c3ccc(Cl)cc3)c3c(n2)-c2ccccc2OC3)cc1
14 | – | – | – | 0.97 | 1.01 | 0.38 | 0.91 | – | – | – | – | Oc1ccccc1-c1cc(-c2cccc(Cl)c2)nc2c1oc1ccccc12
15 | – | – | – | 1.07 | 1.39 | 1.99 | 0.56 | – | – | – | – | Oc1ccc(-c2cc(-c3ccccc3Cl)nc3c2oc2ccccc23)cc1
16 | 1660 nM | > 50000 nM | > 50000 nM | 1.34 | 0.1 | – | 1.59 | 88.9% | 56.6% | 7.6% | – | Oc1ccccc1-c1cc(-c2ccc(Cl)cc2)nc2c1COc1ccccc1-2
17 | > 50000 nM | > 50000 nM | > 50000 nM | – | – | – | – | 18.9% | – | 21.1% | – | Oc1ccccc1-c1cc(-c2cccc(Cl)c2)c2c(n1)-c1ccccc1OC2
18 | 2450 nM | – | 320 nM | – | – | – | – | – | – | – | – | COc1cc([C@@H]2c3cc4c(cc3[C@@H](O[C@@H]3O[C@@H]5CO[C@@H](C)O[C@H]5[C@H](O)[C@H]3O)[C@H]3COC(=O)[C@H]23)OCO4)cc(OC)c1O [ETOPOSIDE]
19 | 4570 nM | 1940 nM | 750 nM | – | – | – | – | 66.7% | 4.7% | 20.2% | – | Oc1cccc(-c2cc(-c3ccc(Cl)cc3)c3c(n2)-c2ccccc2OC3)c1
20 | – | – | – | 1.15 | 1.62 | 1.4 | 1.75 | – | – | – | – | Oc1ccc(-c2cc(-c3ccc(Cl)cc3)nc3c2oc2ccccc23)cc1
21 | 1770 nM | 890 nM | 880 nM | 1.44 | inactive | – | 1.61 | 95.9% | 57.3% | inactive | – | Oc1ccc(-c2cc(-c3cccc(Cl)c3)nc3c2COc2ccccc2-3)cc1
22 | 4720 nM | 680 nM | 940 nM | – | – | – | – | 63.5% | 48.1% | 56.1% | inactive | Oc1ccc(-c2cc(-c3ccccc3Cl)c3c(n2)-c2ccccc2OC3)cc1
23 | 870 nM | 2500 nM | 700 nM | 1.37 | 0.99 | 0.05 | 1.61 | 90.8% | 57.3% | 79.1% | 1.7% | Oc1cccc(-c2cc(-c3ccccc3Cl)nc3c2COc2ccccc2-3)c1
24 | > 50000 nM | > 50000 nM | 1660 nM | – | – | – | – | 78.1% | 45.5% | inactive | – | Oc1ccccc1-c1cc(-c2ccccc2Cl)c2c(n1)-c1ccccc1OC2
25 | 2300 nM | 760 nM | 1180 nM | 1.07 | 0.36 | – | 1.8 | 71.3% | 63.8% | 28.8% | – | Oc1cccc(-c2cc(-c3ccc(Cl)cc3)nc3c2COc2ccccc2-3)c1
26 | – | – | – | 0.99 | 1.39 | 0.93 | 0.63 | – | – | – | – | Oc1ccccc1-c1cc(-c2ccc(Cl)cc2)nc2c1oc1ccccc12
27 | – | – | – | 0.95 | 1.22 | 0.98 | 0.42 | – | – | – | – | Oc1cccc(-c2cc(-c3ccccc3Cl)nc3c2oc2ccccc23)c1

Row | SMILES | IC50 (HCT-15) | IC50 (HeLa) | IC50 (T47D) | fold change (FC) [1] | fold change (FC) [2] | fold change (FC) [3] | fold change (FC) [4] | inhibition [5] | inhibition [6] | inhibition [7] | inhibition [8]
28 | CC[C@@]1(O)C(=O)OCc2c1cc1n(c2=O)Cc2cc3ccccc3nc2-1 [CAMPTOTHECIN] | 20 nM | 130 nM | 490 nM | – | – | – | – | – | – | – | –
